In ChEMBL document CHEMBL3085755, “Synthesis of 3-spiromorpholinone androsterone derivatives as inhibitors of 17β-hydroxysteroid dehydrogenase type 3” (Bioorg Med Chem Lett, 2013):

What was measured:
[1] = biological target: T1, 17-beta-hydroxysteroid dehydrogenase type 3 (Rattus norvegicus) (UniProt O54939); assay: Inhibition of 17beta-HSD3 in rat testes microsomal fraction using [14C]-4-androstene-3,17-dione as substrate assessed as testosterone formation at 0.1 uM after 2 hrs by thin layer chromatography; assay type: microsomes; conditions: Testis
T1 sequence (whole entry): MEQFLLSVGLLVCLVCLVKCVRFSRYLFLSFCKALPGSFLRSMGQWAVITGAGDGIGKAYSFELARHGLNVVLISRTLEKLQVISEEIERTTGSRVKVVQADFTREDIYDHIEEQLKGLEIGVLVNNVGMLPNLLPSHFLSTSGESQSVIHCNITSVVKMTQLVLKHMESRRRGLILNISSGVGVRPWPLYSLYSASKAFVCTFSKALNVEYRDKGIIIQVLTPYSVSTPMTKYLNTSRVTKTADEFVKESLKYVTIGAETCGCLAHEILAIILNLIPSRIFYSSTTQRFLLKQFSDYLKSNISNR
In short: (§1)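 Rat testis microsomes supplying 17β-HSD3, converting [14C]-4-androstene-3,17-dione (50 nM) into testosterone. Inhibition of this transformation is measured at a fixed inhibitor concentration and expressed as mean ± SD of triplicate.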

[2] = biological target: T1, 17-beta-hydroxysteroid dehydrogenase type 3 (Rattus norvegicus); assay: Inhibition of 17beta-HSD3 in rat testes microsomal fraction using [14C]-4-androstene-3,17-dione as substrate assessed as testosterone formation at 1 uM after 2 hrs by thin layer chromatography; assay type: microsomes; conditions: Testis; in short: as §1
[3] = biological target: T2, 17-beta-hydroxysteroid dehydrogenase type 3 (Rattus norvegicus, UniProt O54939); assay: Inhibition of 17beta-HSD3 in rat testes microsomal fraction using [14C]-4-androstene-3,17-dione as substrate assessed as testosterone formation after 2 hrs by thin layer chromatography
T2 sequence (O54939 whole entry): T1 sequence (whole entry)
In short: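 Rat testis microsomal fraction as 17β-HSD3 source, converting [14C]-Δ4-dione (50 nM) to [14C]-testosterone. Activity is plotted against log inhibitor concentration. IC50 is fitted from the inhibition curves. Values are mean ± SD of triplicates.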

Compound | inhibition [1] [%] | inhibition [2] [%] | IC50 [3] [nM]
C[C@]12CC[C@@]3(C[C@@H]1CC[C@@H]1[C@@H]2CC[C@]2(C)C(=O)CC[C@@H]12)CN(Cc1ccccc1)[C@H](Cc1ccccc1)C(=O)O3 | 25.6 | 87.3 | –
O=C1OC2(CCCCC2)CN(Cc2ccccc2)[C@H]1Cc1ccccc1 | 24.2 | 24.3 | –
C[C@]12CC[C@]3(CN[C@H](Cc4ccccc4)C(=O)O3)C[C@@H]1CC[C@@H]1[C@@H]2CC[C@]2(C)C(=O)CC[C@@H]12 | 18.5 | 63.2 | –
O=C1OC2(CCCCC2)CN[C@H]1Cc1ccccc1 | 6.2 | 19.5 | –
C[C@]12CC[C@]3(CN[C@@H](Cc4ccccc4)C(=O)O3)C[C@@H]1CC[C@@H]1[C@@H]2CC[C@]2(C)C(=O)CC[C@@H]12 | 48.8 | 92 | 22
C[C@]12CC[C@@]3(C[C@@H]1CC[C@@H]1[C@@H]2CC[C@]2(C)C(=O)CC[C@@H]12)CN(Cc1ccccc1)[C@@H](Cc1ccccc1)C(=O)O3 | 58.2 | 90.4 | 58
CC1CN(S(=O)(=O)c2ccccc2C(F)(F)F)C(C)CN1C[C@@]1(O)CC[C@@]2(C)[C@@H](CC[C@@H]3[C@@H]2CC[C@]2(C)C(=O)CC[C@@H]32)C1 (stereo partly specified) | 47.3 | – | 14
